Drawing on ChEMBL document CHEMBL1123291, “Modified di- and tripeptides of the C-terminal portion of oxytocin and vasopressin as possible cognition activation agents” (1986), this text covers Reversal for twelve compounds.

Holding throughout (format): functional
In assay [1] the test system is Rattus norvegicus. In words: Ability (% reversal in rats) to reverse electroconvulsive shock-induced amnesia in rodents at a dose of 0.0010 (mg/kg) (following i.m. administration). In short, it runs like this:
(§1)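 Passive avoidance (step-through, lighted vs darkened compartment). […], ECS (20 mA, 1 s) was given transcorneally via saline-soaked electrodes, and maximal hindlimb extension was required. Drug was given im at selected doses 2 h post-training. One hour later, entry latency to the dark side was recorded, with 60 s counted as retention. At least 75% of ECS controls had to be amnesic. Replicates were mostly not run.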

Assay [2] deals with Rattus norvegicus. In words: Compound was tested for its ability (% reversal in rats) to reverse electroconvulsive shock-induced amnesia in rodents at a dose of 1 (mg/kg) administered intramuscularly (im). In short, it runs like this: as §1
For assay [3], the system named is Rattus norvegicus. In words: Ability (% reversal in rats) to reverse electroconvulsive shock-induced amnesia in rodents at a dose of 0.010 (mg/kg) administered intramuscularly (im). In short, it runs like this:
as §1

The test system of assay [4] is Rattus norvegicus. In words: Compound was tested for its ability (% reversal in rats) to reverse electroconvulsive shock-induced amnesia in rodents at a dose of 10 (mg/kg) administered intramuscularly (im). A digest of the protocol: as §1
Assay [5] has as its system Rattus norvegicus. The assay is described as follows: Compound was tested for its ability (% reversal in rats) to reverse electroconvulsive shock-induced amnesia in rodents at a dose of 100 (mg/kg) administered intramuscularly (im). A digest of the protocol:
as §1

Assay [6] concerns Rattus norvegicus. In words: Ability (% reversal in rats) to reverse electroconvulsive shock-induced amnesia in rodents at a dose of 0.10 (mg/kg) (following intramuscular dosing). A digest of the protocol: as §1
For assay [7], the system named is Rattus norvegicus. In words: Compound was tested for its ability (% reversal in rats) to reverse electroconvulsive shock-induced amnesia in rodents at a dose of 1(mg/kg) administered intramuscularly (im). A digest of the protocol:
as §1

Assay [8] has as its system Rattus norvegicus. The assay is described as follows: Compound was tested for its ability (% reversal in rats) to reverse electroconvulsive shock-induced amnesia in rodents at a dose of 0.1 (mg/kg) administered intramuscularly (im). A digest of the protocol:
as §1

For assay [9], the system named is Mus musculus. In words: Compound was tested for its ability (% reversal in mice) to reverse electroconvulsive shock-induced amnesia in rodents at a dose of 1 (mg/kg) administered intramuscularly (im). In short, it runs like this: as §1
Assay [10] deals with Mus musculus. The assay is described as follows: Compound was tested for its ability (% reversal in mice) to reverse electroconvulsive shock-induced amnesia in rodents at a dose of 10 (mg/kg) administered intramuscularly (im). A digest of the protocol:
as §1

Assay [11] relates to Rattus norvegicus. The assay is described as follows: Compound was tested for its ability (% reversal in rats) to reverse electroconvulsive shock-induced amnesia in rodents at a dose of 1 (mg/kg) administered intramuscularly (im). A digest of the protocol: as §1
The test system of assay [12] is Mus musculus. The assay is described as follows: Compound was tested for its ability (% reversal in mice) to reverse electroconvulsive shock-induced amnesia in rodents at a dose of 0.1 (mg/kg) administered intramuscularly (im). In short, it runs like this:
as §1

For assay [13], the system named is Mus musculus. The assay is described as follows: Compound was tested for its ability (% reversal in mice) to reverse electroconvulsive shock-induced amnesia in rodents at a dose of 100 (mg/kg) administered intramuscularly (im). In short, it runs like this: as §1
Assay [14] relates to Rattus norvegicus. In words: Compound was tested for its ability (% reversal in rats) to reverse electroconvulsive shock-induced amnesia in rodents at a dose of 10 (mg/kg) administered intramuscularly (im). In short, it runs like this:
as §1

Assay [15] has as its system Rattus norvegicus. The assay is described as follows: Compound was tested for its ability (% reversal in rats) to reverse electroconvulsive shock-induced amnesia in rodents at a dose of 0.0001 (mg/kg) administered intramuscularly (im). A digest of the protocol: as §1
Assay [16] relates to Rattus norvegicus. In words: Compound was tested for its ability (% reversal in rats) to reverse electroconvulsive shock-induced amnesia in rodents at a dose of 0.032 (mg/kg) administered intramuscularly (im). A digest of the protocol:
as §1

The test system of assay [17] is Rattus norvegicus. The assay is described as follows: Compound was tested for its ability (% reversal in rats) to reverse electroconvulsive shock-induced amnesia in rodents at a dose of 0.0010 (mg/kg) administered intramuscularly (im). A digest of the protocol:
as §1

In assay [18] the test system is Rattus norvegicus. The assay is described as follows: Compound was tested for its ability (% reversal in rats) to reverse electroconvulsive shock-induced amnesia in rodents at a dose of 0.10 (mg/kg) administered intramuscularly (im). In short, it runs like this:
as §1

Assay [19] relates to Rattus norvegicus. In words: Compound was tested for its ability (% reversal in rats) to reverse electroconvulsive shock-induced amnesia in rodents at a dose of 0.010 (mg/kg) administered intramuscularly (im). In short, it runs like this: as §1
Assay [20] relates to Rattus norvegicus. The assay is described as follows: Compound was tested for its ability (% reversal in rats) to reverse electroconvulsive shock-induced amnesia in rodents at a dose of 50 (mg/kg) administered intramuscularly (im). In short, it runs like this: as §1
The test system of assay [21] is Rattus norvegicus. In words: Compound was tested for its ability (% reversal in rats) to reverse electroconvulsive shock-induced amnesia in rodents at a dose of 0.001 (mg/kg) administered intramuscularly (im). In short, it runs like this:
as §1

Assay [22] concerns Rattus norvegicus. The assay is described as follows: Compound was tested for its ability (% reversal in rats) to reverse electroconvulsive shock-induced amnesia in rodents at a dose of 0.00010 (mg/kg) administered intramuscularly (im). A digest of the protocol:
as §1

Assay [23] concerns Rattus norvegicus. The assay is described as follows: Compound was tested for its ability (% reversal in rats) to reverse electroconvulsive shock-induced amnesia in rodents at a dose of 100 (mg/kg) administered intramuscularly (im). A digest of the protocol:
as §1

Take `CC(C)CC(CNCC(=O)O)NC(=O)C1CCC(=O)N1` (stereo not given): the Reversal with Rattus norvegicus [1] came to 33%; in the assay on Rattus norvegicus [2], 66%; with Rattus norvegicus [3] it was 33%; in the assay on Rattus norvegicus [4], 0%; in the assay on Rattus norvegicus [5], 50%; in the assay on Rattus norvegicus [6], 33%.

Consider `CC(C)CC(CNCC(=O)O)NCC1CCCN1C(=O)OCc1ccccc1` (stereo not given), for which the Reversal in the assay with Rattus norvegicus [1] stood at 0%; in the assay on Rattus norvegicus [7], 10%; in the assay with Rattus norvegicus [3], 20%; in the assay on Rattus norvegicus [4] it was 0%; in the assay on Rattus norvegicus [5], 40%; in the assay with Rattus norvegicus [6], 14%.

As for `CC(C)CC(CSCC(=O)O)NC(=O)C1CC(=O)CN1C(=O)OCc1ccccc1` (stereo not given), the Reversal in the assay on Rattus norvegicus [1] is given as 17%; in the assay with Rattus norvegicus [8] it was 83%; with Rattus norvegicus [3] it was 50%; in the assay on Mus musculus [9] it was 17%; with Mus musculus [10], 0%; with Rattus norvegicus [4], 80%. The figures for the Reversal in the assay on Rattus norvegicus [11] and with Mus musculus [12] were 100% and 17%, respectively.

`NC(=O)COCC(Cc1ccccc1)NC(=O)C1CCCN1C(=O)OCc1ccccc1` (stereo not given): the Reversal was found to be 71% in the assay with Mus musculus [13]; 11% in the assay with Rattus norvegicus [1]; 11% with Rattus norvegicus [3]; 20% in the assay with Mus musculus [9]; 59% in the assay with Mus musculus [10]; 25% with Rattus norvegicus [5]. For the same compound, the results for the Reversal in the assay on Rattus norvegicus [11], in the assay with Rattus norvegicus [14] and in the assay on Rattus norvegicus [6] were 25%, 42% and 0%, respectively.

On to `CC(C)CC(N)CN1CC(=O)NC(CC(C)C)C1` (stereo not given), for which the Reversal was 50% in the assay with Rattus norvegicus [1]; 83% with Rattus norvegicus [3]; 0% in the assay with Rattus norvegicus [4]; 24% in the assay on Rattus norvegicus [5]; 20% in the assay on Rattus norvegicus [11]; 82% in the assay on Rattus norvegicus [15]. In addition, the Reversal in the assay with Rattus norvegicus [6] was determined as 66%.

In the case of `CC(C)CC(CS(=O)(=O)CC(=O)O)NC(=O)C1CCCN1C(=O)OCc1ccccc1` (stereo not given), the Reversal in the assay with Rattus norvegicus [1] stood at 50%; in the assay with Rattus norvegicus [16], 66%; in the assay on Rattus norvegicus [6] it was 0%.

As to `CC(C)CC(/C=C/CC(N)=O)NC(=O)C1CCC(=O)N1` (stereo not given), the Reversal with Rattus norvegicus [17] was determined as 11%; with Rattus norvegicus [18] it was 44%; with Rattus norvegicus [19], 0%.

As for `Cc1ccc(S(=O)(=O)N2CCCC2CNC(CNCC(=O)O)CC(C)C)cc1` (stereo not given), the Reversal in the assay with Rattus norvegicus [20] came out at 0%; with Rattus norvegicus [1], 0%; in the assay with Rattus norvegicus [2] it was 20%; in the assay on Rattus norvegicus [3], 0%; with Rattus norvegicus [4], 80%; in the assay with Rattus norvegicus [6], 40%.

In the case of `CC(C)CC(CSCC(=O)O)NC(=O)C1CCC(=O)N1C(=O)OCc1ccccc1` (stereo not given), the Reversal in the assay with Rattus norvegicus [1] is reported as 33%; with Rattus norvegicus [3], 33%; in the assay on Rattus norvegicus [5], 0%; in the assay with Rattus norvegicus [11], 0%; in the assay with Rattus norvegicus [14], 0%; in the assay on Rattus norvegicus [6] it was 0%.

For the compound `CC(C)CC1CN(C[C@H](CC(C)C)NC(=O)[C@@H]2CCCN2C(=O)OCc2ccccc2)CC(=O)N1` (stereo not given in full), the Reversal with Rattus norvegicus [3] was found to be 17%; in the assay on Rattus norvegicus [4], 0%; in the assay with Rattus norvegicus [5], 80%; in the assay with Rattus norvegicus [21], 17%; in the assay on Rattus norvegicus [11] it was 0%; in the assay on Rattus norvegicus [6], 50%.

As to `CC(C)CC(CSCC(N)=O)NC(=O)C1CCCN1C(=O)OCc1ccccc1` (stereo not given), the Reversal is on record as 66% in the assay on Rattus norvegicus [1], 0% with Rattus norvegicus [22], 33% in the assay with Rattus norvegicus [19] and 50% with Rattus norvegicus [6].

Take `CC(C)C[C@@H](CNCC(N)=O)NC(=O)[C@@H]1CCCN1C(=O)OCc1ccccc1`: the Reversal in the assay on Rattus norvegicus [1] is reported as 43%; with Rattus norvegicus [23], 0%; with Rattus norvegicus [3], 43%; with Rattus norvegicus [4] it was 0%; in the assay with Rattus norvegicus [11], 0%; in the assay with Rattus norvegicus [6] it was 43%.
